This note sets out measurements from ChEMBL document CHEMBL2434966, “Novel N-4-piperazinyl-ciprofloxacin-chalcone hybrids: synthesis, physicochemical properties, anticancer and topoisomerase I and II inhibitory activity” (Eur J Med Chem, 2013).

The target of series [1] is DNA topoisomerase 2-alpha (Homo sapiens) (UniProt P11388). Put plainly: Inhibition of human topoisomerase 2alpha-mediated relaxation of supercoiled pBR322 DNA at 100 uM after 30 mins by agarose gel electrophoresis relative to control. An outline of the steps: (§1)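 Human topo IIα (1 unit) with 200 ng supercoiled pBR322 in Tris-HCl pH 7.9, 50 mM NaCl, 5 mM MgCl2, 1 mM EDTA, 1 mM ATP, BSA, 30 min at 30 °C. DMSO was matched in the enzyme-only control. Stopped with EDTA; 1% agarose/TAE gel, ethidium stain, supercoiled band quantified by UV imaging. Etoposide was the positive control.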
Chain of DNA topoisomerase 2-alpha (Homo sapiens) (P11388 whole entry): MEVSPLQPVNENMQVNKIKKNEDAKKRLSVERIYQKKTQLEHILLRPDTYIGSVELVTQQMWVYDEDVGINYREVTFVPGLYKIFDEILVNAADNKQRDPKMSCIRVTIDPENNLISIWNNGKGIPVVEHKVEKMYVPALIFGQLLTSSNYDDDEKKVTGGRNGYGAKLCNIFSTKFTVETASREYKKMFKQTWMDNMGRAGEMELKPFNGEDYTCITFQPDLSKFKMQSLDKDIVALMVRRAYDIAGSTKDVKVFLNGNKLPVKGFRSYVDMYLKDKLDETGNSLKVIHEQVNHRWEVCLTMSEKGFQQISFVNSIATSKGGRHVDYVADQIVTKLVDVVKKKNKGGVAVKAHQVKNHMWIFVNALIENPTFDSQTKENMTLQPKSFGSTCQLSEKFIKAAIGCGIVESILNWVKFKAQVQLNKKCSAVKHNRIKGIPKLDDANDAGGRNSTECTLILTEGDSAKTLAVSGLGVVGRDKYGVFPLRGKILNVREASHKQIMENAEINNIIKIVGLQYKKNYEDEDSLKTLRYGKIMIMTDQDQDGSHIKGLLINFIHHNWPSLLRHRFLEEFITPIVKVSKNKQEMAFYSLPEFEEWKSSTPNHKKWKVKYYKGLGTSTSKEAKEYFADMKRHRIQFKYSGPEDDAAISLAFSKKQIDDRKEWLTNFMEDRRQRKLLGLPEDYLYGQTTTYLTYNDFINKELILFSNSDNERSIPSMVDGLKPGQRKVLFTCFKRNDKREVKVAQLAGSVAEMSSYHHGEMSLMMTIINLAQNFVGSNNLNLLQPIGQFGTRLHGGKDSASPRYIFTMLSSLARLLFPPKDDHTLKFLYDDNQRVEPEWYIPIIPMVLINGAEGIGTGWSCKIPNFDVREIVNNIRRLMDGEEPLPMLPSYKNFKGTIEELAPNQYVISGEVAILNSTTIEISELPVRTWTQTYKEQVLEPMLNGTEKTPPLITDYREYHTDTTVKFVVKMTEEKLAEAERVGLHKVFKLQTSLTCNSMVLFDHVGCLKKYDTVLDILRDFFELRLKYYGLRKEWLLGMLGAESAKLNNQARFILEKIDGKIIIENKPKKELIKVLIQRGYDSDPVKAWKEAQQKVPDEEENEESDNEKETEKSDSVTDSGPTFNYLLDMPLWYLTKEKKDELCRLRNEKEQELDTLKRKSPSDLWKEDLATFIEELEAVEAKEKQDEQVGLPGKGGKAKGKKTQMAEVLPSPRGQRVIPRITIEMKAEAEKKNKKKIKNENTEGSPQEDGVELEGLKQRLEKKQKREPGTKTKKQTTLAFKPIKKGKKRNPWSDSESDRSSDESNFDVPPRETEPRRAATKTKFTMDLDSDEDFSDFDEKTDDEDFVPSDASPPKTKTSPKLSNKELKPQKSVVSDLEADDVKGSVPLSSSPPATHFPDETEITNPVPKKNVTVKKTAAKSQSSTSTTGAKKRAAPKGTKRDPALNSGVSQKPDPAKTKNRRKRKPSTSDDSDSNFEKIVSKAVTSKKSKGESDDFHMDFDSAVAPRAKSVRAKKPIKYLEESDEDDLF

Series [2] is described as follows: Aqueous solubility of the compound at pH 7.8 by UV spectroscopic analysis. Type of series: physicochemical. The note with it: aqueous solution. An outline of the steps:
(§2)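 Excess solid (10 mg) shaken in buffer at pH 6.9 or 7.8, 37 °C. The filtrate was diluted into the linear calibration range and dissolved drug measured by UV absorbance at λmax 272 nm. Values are the average of at least three agreeing independent measurements.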

Series [3] deals with T1, DNA topoisomerase 1 (Homo sapiens) (UniProt P11387).
T1 sequence (whole entry): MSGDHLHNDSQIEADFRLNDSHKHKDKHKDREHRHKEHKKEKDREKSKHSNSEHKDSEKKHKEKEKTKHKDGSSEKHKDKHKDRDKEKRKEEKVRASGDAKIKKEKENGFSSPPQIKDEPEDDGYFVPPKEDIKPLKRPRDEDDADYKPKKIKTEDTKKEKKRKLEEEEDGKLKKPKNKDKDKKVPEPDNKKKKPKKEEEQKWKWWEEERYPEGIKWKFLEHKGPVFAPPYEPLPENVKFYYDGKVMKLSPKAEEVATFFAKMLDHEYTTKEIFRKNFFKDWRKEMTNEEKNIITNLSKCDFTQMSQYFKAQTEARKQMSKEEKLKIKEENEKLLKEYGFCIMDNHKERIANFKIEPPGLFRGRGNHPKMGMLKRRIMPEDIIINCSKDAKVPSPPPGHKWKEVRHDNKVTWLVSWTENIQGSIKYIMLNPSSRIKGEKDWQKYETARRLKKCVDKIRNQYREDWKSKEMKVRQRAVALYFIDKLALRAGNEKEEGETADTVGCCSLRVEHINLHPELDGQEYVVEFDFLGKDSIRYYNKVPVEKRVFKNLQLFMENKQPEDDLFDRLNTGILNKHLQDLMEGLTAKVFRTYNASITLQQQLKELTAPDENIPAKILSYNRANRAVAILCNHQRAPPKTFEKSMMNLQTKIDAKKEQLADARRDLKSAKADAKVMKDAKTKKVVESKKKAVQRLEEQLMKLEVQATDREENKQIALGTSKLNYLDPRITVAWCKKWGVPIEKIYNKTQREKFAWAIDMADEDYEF
Briefly: Inhibition of human recombinant topoisomerase 1-mediated relaxation of supercoiled pBR322 DNA at 100 uM after 30 mins by agarose gel electrophoresis relative to control. The procedure, abridged: (§3)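 Recombinant human topo I (0.4 units) with 100 ng supercoiled pBR322, 37 °C for 30 min in Tris-HCl pH 7.9, 150 mM NaCl, 0.1% BSA, 1 mM spermidine, 5% glycerol. Compounds came from 20 mM DMSO stocks, with matched DMSO in the enzyme-only control. Stopped with sarcosyl; 1% agarose/TAE gel, ethidium stain, UV densitometry. Camptothecin was the positive control.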

The target of series [4] is DNA topoisomerase 2-alpha (Homo sapiens) (UniProt P11388). Put plainly: Inhibition of human topoisomerase 2alpha-mediated relaxation of supercoiled pBR322 DNA at 20 uM after 30 mins by agarose gel electrophoresis relative to control. An outline of the steps: as §1
Series [5] has as its target T1, DNA topoisomerase 1 (Homo sapiens). Briefly: Inhibition of human recombinant topoisomerase 1-mediated relaxation of supercoiled pBR322 DNA at 20 uM after 30 mins by agarose gel electrophoresis relative to control. An outline of the steps: as §3
Series [6] can be described thus: Aqueous solubility of the compound at pH 6.9 by UV spectroscopic analysis. Type of series: physicochemical. As to conditions: aqueous solution. An outline of the steps: as §2
A short description of series [7]: Octanol-phosphate buffer partition coefficient, log P of the compound after 5 hrs by shake-flask method. The class given is physicochemical. An outline of the steps:
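Shake-flask method: 100 µL of 0.2 mg/mL stock diluted into 1.9 mL phosphate buffer pH 7.4 plus 2 mL mutually saturated n-octanol, protected from light. Vortexed 3 min, shaken 5 h at 25 °C. Both phases assayed by UV at 272 nm; log P = log([octanol]/[aqueous]), run in triplicate.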

Series [8] has as its target T1, DNA topoisomerase 1 (Homo sapiens). Put plainly: Inhibition of human topoisomerase 1-mediated unwinding of pHOT1 plasmid DNA up to 1000 uM after 30 mins by agarose gel electrophoresis. The procedure, abridged: (§4)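 pHOT1 plasmid (100 ng) was first relaxed with excess human topo I (3 units) for 30 min at 37 °C in Tris-HCl pH 7.9. Variable compound amounts were then added for a further 30 min at 37 °C. Stopped with EDTA; 1% agarose/TAE gel at 15 V for 15 h, ethidium stain, supercoiled DNA quantified. m-AMSA was the positive control.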

The next series has as its system HCT-116. Briefly: Growth inhibition of human HCT116 cells at 10^-5 M after 48 hrs by sulforhodamine B assay. Type of series: functional, cell-based. An outline of the steps: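 NCI 60-cell-line primary screen. Single concentration of 10^-5 M, 48 h incubation. End point by sulforhodamine B protein staining read spectrophotometrically. Reported as percent growth of treated cells relative to untreated control cells.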
For orientation: In SRB staining, fixed cells bind dye roughly in proportion to their protein.

The test system of the next series is NCI-H522. Put plainly: Growth inhibition of human NCI-H522 cells at 10^-5 M after 48 hrs by sulforhodamine B assay. Type of series: functional, cell-based. The procedure, abridged:
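NCI 60-cell-line primary one-dose screen. Cells were exposed to a single 10^-5 M concentration for 48 h. The end point was sulforhodamine B protein staining, read spectrophotometrically. Results are reported as percent growth of treated cells relative to untreated control cells.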

The target of series [9] is T1, DNA topoisomerase 1 (Homo sapiens). Briefly: Inhibition of human topoisomerase 1-mediated unwinding of pHOT1 plasmid DNA after 30 mins by agarose gel electrophoresis. An outline of the steps: as §4

Values after ≈ are worked out from the molar mass of the structure shown. Active and inactive are the calls of the source. No cut-off for these calls is given here.

By inhibition is commonly meant how much of the control response was suppressed. In general, solubility refers to how much of the substance goes into solution per volume. A higher solubility goes with a readily soluble substance. The term logP denotes a log measure of how a compound divides between an organic and an aqueous phase. Read a high logP as higher lipophilicity. As to `O=C(CN1CCN(c2cc3c(cc2F)c(=O)c(C(=O)O)cn3C2CC2)CC1)Nc1ccc(C(=O)/C=C/c2cccc(Cl)c2)cc1`, the inhibition in [1] was found to be 52.9%; in [3], 68.8%; in series [4], 24.6%; in [5] it was 3.1%. Also, the solubility came out at 29.7 µg/mL (≈ 47.3 µM) in series [2] and 34.4 µg/mL (≈ 54.7 µM) in series [6]. The compound also yielded a logP at 5 h in [7] of 0.302.

Regarding `O=C(CN1CCN(c2cc3c(cc2F)c(=O)c(C(=O)O)cn3C2CC2)CC1)Nc1ccc(C(=O)/C=C/c2ccccc2Cl)cc1`, the inhibition stood at 66.7% in series [1], 70.8% in series [3], 21.3% in [4] and 4.2% in [5]. Also, the solubility came out at 2.12 µg/mL (≈ 3.37 µM) in series [2] and 2.45 µg/mL (≈ 3.89 µM) in series [6]. Moreover, in series [7], the logP at 5 h was determined as 1.29.

With `COc1ccc(/C=C/C(=O)c2ccc(NC(=O)CN3CCN(c4cc5c(cc4F)c(=O)c(C(=O)O)cn5C4CC4)CC3)cc2)cc1`, in [8], the inhibition entry is “inactive”. Besides, the inhibition in series [1] is 84.3%; in series [3], 67.6%; in series [4], 49.6%; in [5], 25.3%. In addition, the results for the solubility in series [2] and in series [6] were 2.42 µg/mL (≈ 3.87 µM) and 2.98 µg/mL (≈ 4.77 µM), respectively. Besides, the “growth inhibition (GI)” value with HCT-116 and in the series with NCI-H522 was “Active” in each case. In series [7], this compound displayed a logP at 5 h of 0.684.

Regarding `O=C(CN1CCN(c2cc3c(cc2F)c(=O)c(C(=O)O)cn3C2CC2)CC1)Nc1ccc(C(=O)/C=C/c2cccc([N+](=O)[O-])c2)cc1`, the inhibition in series [1] is 82.8%; in series [3], 90.5%; in series [4], 8.8%; in series [5], 11.1%. Further, the values for the solubility in series [2] and in series [6] were 27.4 µg/mL (≈ 42.9 µM) and 30.7 µg/mL (≈ 47.9 µM), respectively. In [7], this compound came in with a logP at 5 h of -0.0812.

As for `COc1ccc(/C=C/C(=O)c2ccc(NC(=O)CN3CCN(c4cc5c(cc4F)c(=O)c(C(=O)O)cn5C4CC4)CC3)cc2)cc1OC`, the inhibition in series [1] was found to be 9%; in [3], 73.2%; in series [5] it was 2.5%. In addition, the solubility in series [2] is 0.68 µg/mL (≈ 1.04 µM); in [6], 0.75 µg/mL (≈ 1.15 µM). The same compound had a logP at 5 h in series [7] of 1.46.

`O=C(CN1CCN(c2cc3c(cc2F)c(=O)c(C(=O)O)cn3C2CC2)CC1)Nc1ccc(C(=O)/C=C/c2ccc(Cl)cc2)cc1`: the inhibition in series [1] came out at 27.7%; in series [3], 67.5%; in series [5], 0.4%. For the same compound, the solubility was found to be 2.23 µg/mL (≈ 3.54 µM) in series [2] and 2.77 µg/mL (≈ 4.4 µM) in [6]. For the same compound, the “growth inhibition (GI)” value in the series with HCT-116 and in the series with NCI-H522 was “Active” throughout. Also, the logP at 5 h in series [7] was determined as 0.47.

For `O=C(CN1CCN(c2cc3c(cc2F)c(=O)c(C(=O)O)cn3C2CC2)CC1)Nc1ccc(C(=O)/C=C/c2ccc3c(c2)OCO3)cc1`, the inhibition result in [8] is “inactive”. Further, the inhibition in series [1] worked out at 85.7%; in series [3], 91.3%; in series [4] it was 43.8%; in [5] it was 25.9%. The solubility in series [2] stood at 2.24 µg/mL (≈ 3.51 µM); in series [6], 2.66 µg/mL (≈ 4.17 µM). This compound registered a logP at 5 h in series [7] of 0.562.

On to `Cc1ccc(/C=C/C(=O)c2ccc(NC(=O)CN3CCN(c4cc5c(cc4F)c(=O)c(C(=O)O)cn5C4CC4)CC3)cc2)c(C)c1`, for which the inhibition amounted to 78.9% in [1], 85.1% in [3], 29.4% in series [4] and 11% in series [5]. The solubility turned out to be 2.07 µg/mL (≈ 3.32 µM) in series [2] and 2.12 µg/mL (≈ 3.4 µM) in series [6]. For the same compound, in series [7], the log partition coefficient (logP) at 5 h is 1.47.

Consider `COc1cc(NS(C)(=O)=O)ccc1Nc1c2ccccc2nc2ccccc12`, for which, in [9], the inhibition result is “Dose-dependent effect”.
